Only some compounds are listed: those with a hit (about 3% of all), similar ones and a draw of the others.
NPY2 pot ag: human NPY-Y2 potentiation or agonism, primary screen; AID 1359; 0.45% of 220,000 active; cells expressing NPY-Y2, potentiator/agonist read-out; activation, % at 3.6 µM; in the data active means activation above about 27%;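 further: cells stimulated with NPY near EC25 plus isoproterenol at EC100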
Hsp70 act: transcriptional activators of Hsp70. HeLa Hsp70 promoter luciferase reporter, luminescence; scaled: vehicle 0, proteasome-inhibitor control 100%. activation, % at 10 µM. 0.04% of 200,000 active. AID 1203;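 active means activation above the mean across all tested compounds plus 3 SD, cutoff set per campaign, cut at about 5.5% in these data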
NPY Y2 blocker: NPY-Y2 (human) receptor antagonism; P49146; NPY-Y2 expressing cells, antagonist mode; inhibition, % at 2.7 µM; 0.99% of 140,000 active; in the data active means inhibition above about 17%
NPY-Y1 PAM-ag: human NPY-Y1 potentiation or agonism, primary screen; P25929; NPY-Y1 expressing cells, potentiator/agonist activation; activation, % at 3.6 µM; 0.37% of 220,000 active; AID 1304; in the data active means activation above about 33%, passing the limit was not always enough;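 further: cells stimulated with NPY at EC10 then isoproterenol at EC100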
Wee1 stabilizer: blocks degradation of human Wee1 kinase; reporter increase, % at 5 µM; 1.2% of 220,000 active; AID 1321; HeLa Luc-Wee1K328M stability, luciferase luminescence; 100% = proteasome inhibitor MG132 effect; P30291;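 active means activation above the mean of all tested compounds plus 3 SD, set per screening run, cut at about 8.8% in these data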;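 further: cells exposed to compound for 20 h before luminescence read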
Target sequence (P30291 whole entry K328M): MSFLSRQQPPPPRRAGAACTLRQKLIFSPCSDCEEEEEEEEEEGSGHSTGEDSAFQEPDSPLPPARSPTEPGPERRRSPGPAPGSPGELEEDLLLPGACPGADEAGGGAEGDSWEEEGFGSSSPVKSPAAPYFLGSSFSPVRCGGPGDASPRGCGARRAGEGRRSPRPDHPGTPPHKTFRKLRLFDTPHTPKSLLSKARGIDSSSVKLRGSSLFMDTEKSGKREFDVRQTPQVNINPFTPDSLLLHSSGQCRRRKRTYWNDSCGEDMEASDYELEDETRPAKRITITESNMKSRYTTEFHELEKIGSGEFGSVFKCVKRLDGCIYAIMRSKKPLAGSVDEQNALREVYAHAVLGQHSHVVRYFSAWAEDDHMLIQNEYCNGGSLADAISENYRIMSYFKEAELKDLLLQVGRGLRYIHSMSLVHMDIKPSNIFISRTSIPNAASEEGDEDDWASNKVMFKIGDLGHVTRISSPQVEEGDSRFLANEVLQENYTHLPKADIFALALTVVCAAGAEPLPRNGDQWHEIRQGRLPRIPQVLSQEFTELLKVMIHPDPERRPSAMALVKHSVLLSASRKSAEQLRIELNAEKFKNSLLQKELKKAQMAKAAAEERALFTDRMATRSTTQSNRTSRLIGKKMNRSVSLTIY
NPY-Y1 antag: antagonists of human neuropeptide Y receptor Y1 | 1% of 200,000 active | HEK293-CNG Y1 cells, membrane potential fluorescence; NPY at EC95, then isoproterenol | inhibition, % at 3.6 µM | P25929 | AID 1040;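 active means inhibition above the campaign mean inhibition of all tested compounds plus 3 SD, cut at about 20% in these data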
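Test system: HEK293 cells co-expressing NPY Y1 receptor and cyclic-nucleotide gated channel; Also added: NPY (25 nM), isoproterenol (1 µM), Ro 20-1724 (25 µM); Compound dosing: one concentration, 3.6 µM, in 0.4% DMSO; Timing: dye 3 h, compound 60 min room temperature, stimulation 45 min; Technique: Membrane-potential fluorescent dye readout.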
Wee1 stab conf: human Wee1 degradation inhibition, confirmation | AID 1410 | activation, % at 5 µM | shares compounds with Wee1 stabilizer | 4% of 1,100 active | HeLa Luc-Wee1K328M degradation, luminescence; vehicle 0%, proteasome-blocked wells 100%; in the data active means activation above about 8.9%
Numbers stand for hits; 0 = inactive; - = no result given.

SMILES	NPY2 pot ag	Hsp70 act	NPY Y2 blocker	NPY-Y1 PAM-ag	Wee1 stabilizer	NPY-Y1 antag	Wee1 stab conf
CC(C)C1CC(c2csc(N)n2)CCO1 (stereo not given)	0	0	0	0	13.3	0	0
Cc1onc(-c2ccccc2)c1C(=O)N1CCN(C)CC1	0	0	0	0	17	0	0
COc1ccc(C(=O)Nc2cccc(C)c2)cc1	0	0	0	0	11.9	0	0
Cc1cc(-c2ccn[nH]2)c(C)s1	0	0	-	0	0	0	-
C=CCN(CC=C)CC(O)Cn1c2ccccc2c2ccccc21 (stereo not given)	0	0	0	0	0	0	-
CCCCOC(=O)Nc1ccc(C)c(Cl)c1	0	0	0	0	0	0	-
Nc1ncc(Br)cc1S(=O)(=O)NCCC(=O)N1CCN(c2ncccn2)CC1	0	0	0	0	0	0	-
NNC(=O)[C@H]1C[C@@H]1c1ccccc1	0	0	0	0	0	0	-
Cc1ccc(/C=C/C(=O)Nc2ccc(Oc3ccccc3)cc2)o1	0	0	0	0	15	0	0
CC(O)C(NS(=O)(=O)c1ccc(Cl)cc1)C(=O)OCC(=O)Nc1cccnc1Cl (stereo not given)	0	0	0	0	19.7	0	0
O=C1C2CSCN2C(=O)CN1CCCN1CCN(C(c2ccccc2)c2ccccc2)CC1 (stereo not given)	0	0	0	0	0	0	-
COc1cccc(NC(=O)C2CC(=O)OC23CCOC(C)(C)C3)c1 (stereo not given)	0	0	0	0	23.7	0	0
COc1cc2c(cc1OC)CN(C(=S)Nc1ccc(Cl)cc1)CC2	0	-	-	0	0	-	-
CC1(C)Cc2c(C#N)c(NCCO)nc(-c3ccco3)c2CO1	0	-	-	0	18	-	0
CCOC(=O)N1CCN(C(=O)CCCCn2c(=S)[nH]c3ccsc3c2=O)CC1	0	0	-	0	13	0	0
COc1ccc(NC(=O)C/C(C)=N/NC(=O)C(=O)Nc2cccc(Cl)c2C)c(OC)c1	0	0	-	0	0	0	-
O=C(CN1N=C(c2ccccc2)CCC1=O)NCCN1CCc2ccccc2C1	0	0	0	0	12.8	0	0
O=C(Nc1nc(-c2ccccn2)cs1)c1ccc2c(c1)OCCO2	0	0	-	0	31	0	0
O=C(NCc1ccc(Cl)cc1)C1CCN(S(=O)(=O)c2cc([N+](=O)[O-])ccc2Cl)CC1	0	0	0	0	0	0	-
O=C(Nc1ccccc1)N1CCc2ccccc2C1	0	0	0	0	0	0	-
CC(=O)c1ccc(NC(=S)NCCc2ccc(S(N)(=O)=O)cc2)cc1	0	0	-	0	27	0	0
COc1ccc(C2CCCN2C(=S)Nc2cccc(C)c2C)cc1OC (stereo not given)	0	0	-	0	0	0	-
COc1cc(NC(=O)COC(=O)CNC(=O)c2ccc(Cl)cc2)c(C)cc1[N+](=O)[O-]	0	0	0	0	12	0	0
O=C(NCCC1=CCCCC1)C(=O)NCCc1ccc(Cl)cc1	0	0	-	0	0	0	-
CC(C)Cn1c(N)c(C(=O)COC(=O)c2ccc([N+](=O)[O-])o2)c(=O)n(C)c1=O	0	0	-	0	15.7	0	0
SMILES	NPY2 pot ag	Hsp70 act	NPY Y2 blocker	NPY-Y1 PAM-ag	Wee1 stabilizer	NPY-Y1 antag	Wee1 stab conf
Cc1ccc(C)c(C(=O)COC(=O)c2cc([N+](=O)[O-])ccc2NCCO)c1	0	0	0	0	0	0	-
COc1ccc2cc(C(N)=O)c(=Nc3ccccc3)oc2c1	0	0	-	0	10.9	0	0
CCN(CC)c1ccc(/C=N/NC(=O)c2cnccn2)cc1	0	0	-	0	15	0	19
O=C(Nc1nnc(-c2ccccc2Cl)o1)c1cc2cc([N+](=O)[O-])ccc2s1	0	0	0	0	0	0	-
Cc1ncsc1C(=O)N1N=C2/C(=C/c3ccccc3)CCCC2C1c1ccccc1 (stereo not given)	0	0	0	0	0	0	-
CCCn1c(=N)n(CC(=O)O)c2ccccc21	0	0	0	0	0	0	-
c1ccc2c(c1)nc(NCc1ccc3c(c1)OCO3)n2CCN1CCOCC1	0	0	-	0	0	0	-
Cc1cc(C)n2nc(-c3ccc(F)cc3)nc2n1	0	0	0	0	16	0	0
Cc1cc(NC(=O)COC(=O)C(Cc2ccccc2)NC(=O)c2ccco2)no1 (stereo not given)	0	0	0	0	21	0	0
Nc1nnc(-c2ccc(Cl)cc2)s1	0	0	0	0	11.5	0	0
Cc1ccc(N=C2NC(=O)CS2)cc1	0	0	0	0	0	0	-
CC(=O)Nc1ccc2nc3ccccc3nc2c1	0	-	-	0	23.7	-	0
COc1ccc(NC(=O)c2ccc(Cl)c(NC(=O)c3ccncc3)c2)cc1	0	0	-	0	12.4	0	0
CCc1cc(SC#N)ccc1N	0	0	-	0	0	0	-
COc1ccc(C2CC(c3ccc4ccccc4c3)=NN2C(=O)COC(=O)C2CCC(=O)N2)cc1 (stereo not given)	0	0	-	0	14.2	0	0
COc1cc(OC)cc(C(=O)NC2CCSC2=O)c1 (stereo not given)	0	0	0	0	12	0	0
O=c1c2ccccc2nnn1Cc1ccc2ccccc2c1	0	0	-	0	0	0	-
COCC(=O)N1CCC(n2nnc3cc(C(F)(F)F)ccc32)CC1	0	0	-	0	0	0	-
COc1ccc(NC(=O)COc2ccc(C(=O)NC3CCCc4ccccc43)cc2OC)cc1 (stereo not given)	0	0	0	0	15.6	0	0
COc1ccc2c(c1)c(=O)cc(-c1ccccc1)n2C	0	0	0	0	11.0	0	0
CSc1nc(NC(C)=O)nc(C)c1Cl	0	0	0	0	0	0	-
O=C(Nc1ccc(Cl)c(C(F)(F)F)c1)C1CCCN(S(=O)(=O)c2cnc[nH]2)C1 (stereo not given)	0	0	0	0	0	0	-
O=C(c1cnn(C(=O)c2cccc(S(=O)(=O)N3CCOCC3)c2)c1)c1ccccc1O	0	0	-	0	0	0	-
COc1cccc(CN(C)C(=O)c2cc(COc3c(F)cccc3F)on2)c1	0	0	-	0	0	0	-
Cc1ccc(S(=O)(=O)Nc2ccc(NC(=O)c3cccs3)cc2)cc1	0	0	-	0	0	0	-
COc1ccc(-n2nc3cc(C)c(NC(C)=O)cc3n2)cc1	0	0	-	0	12	0	0
O=C(CSc1nc2ccccc2s1)NCCOc1ccccc1	0	0	0	0	0	0	-
CCN(CC)c1ccc(/C=N/NC(=O)c2ccco2)cc1	0	0	0	0	20	0	13

High-throughput results: PubChem BioAssay, The Scripps Research Institute Molecular Screening Center
